Reference: ChEMBL document CHEMBL1143790, “Effect of substituents on diarylmethanes for antitubercular activity” (2007)
Values after ≈ are worked out from the molar mass of the structure shown.

Legend:
Format in all cases: functional
[1] = system: Mycobacterium tuberculosis; test: Antitubercular activity against Mycobacterium tuberculosis H37Rv by BACTEC method
In short: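 Radiometric BACTEC 12B (7H12) broth; compounds from 1 mg/mL DMSO stock, DMSO-only controls, isoniazid and rifampin references. H37Rv inoculated at 10⁴–10⁵ CFU/mL, plus 1:100-diluted inoculum control. Incubated at 37 °C with daily GI readings until the 1:100 control reached GI 30. MIC was the concentration giving a final GI below the 1:100 control ([…] inhibition).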

[2] = system: Mycobacterium tuberculosis; test: Antitubercular activity against Mycobacterium tuberculosis H37Rv by microdilution method
In short: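 Agar microdilution: serial two-fold compound dilutions in 7H10 agar, with H37Rv as test organism. MIC was the concentration completely inhibiting growth and colony-forming ability of M. tuberculosis.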

[3] = system: Mycobacterium tuberculosis; test: Antitubercular activity against Mycobacterium tuberculosis H37Rv by MABA assay
[4] = Selectivity index, IC50 for vero cells to MIC for Mycobacterium tuberculosis H37Rv

Row | Structure (SMILES) | MIC [1] | MIC [2] | MIC [3] | Selectivity index [4]
1 | COc1ccc(C(c2ccc(OCCN3CCCCC3)cc2)c2cn(S(=O)(=O)c3ccccc3)c3ccccc23)cc1 (centres undefined) | 6.25 µg/mL (≈ 10.8 µM) | 6.25 µg/mL (≈ 10.8 µM) | 6.25 µg/mL (≈ 10.8 µM) | 10
2 | COc1ccc(Cc2ccc(OCCN3CCCCC3)cc2)cc1 | – | > 25 µg/mL | > 25 µg/mL | –
3 | COc1ccc(C(c2ccc(OCCN(C)C)cc2)c2cn(S(=O)(=O)c3ccccc3)c3ccccc23)cc1 (centres undefined) | – | > 12.5 µg/mL | > 25 µg/mL | –
4 | CN(C)CCOc1ccc(C(c2ccc(O)cc2)c2cc3ccccc3c3ccccc23)cc1 (centres undefined) | 12.5 µg/mL (≈ 27.9 µM) | 12.5 µg/mL (≈ 27.9 µM) | 25 µg/mL (≈ 55.9 µM) | –
5 | CCN(CC)CCOc1ccc(C(c2ccc(O)cc2)c2cc3ccccc3c3ccccc23)cc1 (centres undefined) | 12.5 µg/mL (≈ 26.3 µM) | 12.5 µg/mL (≈ 26.3 µM) | 25 µg/mL (≈ 52.6 µM) | –
6 | CCN(CC)CCOc1ccc(C(c2ccc(OC)cc2)c2cccnc2)cc1 (centres undefined) | 12.5 µg/mL (≈ 32 µM) | > 25 µg/mL | > 25 µg/mL | –
7 | COc1ccc(C(c2ccc(OCCN3CCCC3)cc2)c2cccnc2)cc1 (centres undefined) | 12.5 µg/mL (≈ 32.2 µM) | > 25 µg/mL | > 25 µg/mL | –
8 | COc1ccc(C(c2ccc(OCCN(C)C)cc2)c2c3ccccc3cc3ccccc23)cc1 (centres undefined) | – | 12.5 µg/mL (≈ 27.1 µM) | 12.5 µg/mL (≈ 27.1 µM) | –
9 | COc1ccc(C(c2ccc(OCCN3CCCC3)cc2)c2cn(S(=O)(=O)c3ccccc3)c3ccccc23)cc1 (centres undefined) | – | 12.5 µg/mL (≈ 22.1 µM) | 12.5 µg/mL (≈ 22.1 µM) | –
10 | CCN(CC)CCOc1ccc(C(c2ccc(OC)cc2)c2cc3ccccc3c3ccccc23)cc1 (centres undefined) | 6.25 µg/mL (≈ 12.8 µM) | 6.25 µg/mL (≈ 12.8 µM) | 6.25 µg/mL (≈ 12.8 µM) | 20
11 | COc1ccc(C(c2ccc(OCCN3CCCCC3)cc2)c2cc3ccccc3c3ccccc23)cc1 (centres undefined) | 6.25 µg/mL (≈ 12.5 µM) | 6.25 µg/mL (≈ 12.5 µM) | 6.25 µg/mL (≈ 12.5 µM) | 10
12 | Oc1ccc(C(c2ccc(OCCN3CCCCC3)cc2)c2cc3ccccc3c3ccccc23)cc1 (centres undefined) | 12.5 µg/mL (≈ 25.6 µM) | 12.5 µg/mL (≈ 25.6 µM) | 25 µg/mL (≈ 51.3 µM) | –
13 | COc1ccc(C(c2ccc(OCCN(C)C)cc2)c2cc3ccccc3c3ccccc23)cc1 (centres undefined) | 12.5 µg/mL (≈ 27.1 µM) | 25 µg/mL (≈ 54.2 µM) | 25 µg/mL (≈ 54.2 µM) | –
14 | COc1ccc(Cc2ccc(OCCN(C)C)cc2)cc1 | – | > 25 µg/mL | > 25 µg/mL | –
15 | CCN(CC)CCOc1ccc(C(c2ccc(OC)cc2)c2cn(S(=O)(=O)c3ccccc3)c3ccccc23)cc1 (centres undefined) | – | 12.5 µg/mL (≈ 22 µM) | 12.5 µg/mL (≈ 22 µM) | –
16 | COc1ccc(C(c2ccc(OCCN3CCCC3)cc2)c2cc3ccccc3c3ccccc23)cc1 (centres undefined) | 6.25 µg/mL (≈ 12.8 µM) | 6.25 µg/mL (≈ 12.8 µM) | 6.25 µg/mL (≈ 12.8 µM) | 20
17 | COc1ccc(C(c2ccc(OCCN(C)C)cc2)c2cccnc2)cc1 (centres undefined) | – | > 25 µg/mL | > 25 µg/mL | –
18 | COc1ccc(C(c2ccc(OCCN3CCCCC3)cc2)c2cccnc2)cc1 (centres undefined) | 12.5 µg/mL (≈ 31.1 µM) | > 25 µg/mL | > 25 µg/mL | –
19 | COc1ccc(C(c2ccc(OCCN3CCCCCC3)cc2)c2cn(S(=O)(=O)c3ccccc3)c3ccccc23)cc1 (centres undefined) | 12.5 µg/mL (≈ 21 µM) | 12.5 µg/mL (≈ 21 µM) | 12.5 µg/mL (≈ 21 µM) | –
